Screening results from PubChem.
Compounds with a hit are over-represented: about 2.2% of the library has one in this group of screens.
697 NFkB inh – lowers PMA/ionomycin-induced NF-kB signal in 697 B cells | 697 B-cell NF-kB luciferase reporter, 16 h | inhibition, % at 4 µM | actives 0.33% (n = 330,000) | AID 435022; in the data active = inhibition above about 35%
FGF22 binding – shifts melting point of recombinant human FGF22; activity (Tm shift, normalised), % at 9.99 µM; recombinant FGF22 thermal shift, SYPRO orange fluorescence; percent of sucrose octasulfate shift, DMSO zero; actives 1.5% (n = 340,000);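 active = mean Tm shift, scaled 0 neutral to 100 positive control, at about 1.3% or above, every replicate too, limit read from the data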
Target sequence (Q9HCT0 whole entry, looked up): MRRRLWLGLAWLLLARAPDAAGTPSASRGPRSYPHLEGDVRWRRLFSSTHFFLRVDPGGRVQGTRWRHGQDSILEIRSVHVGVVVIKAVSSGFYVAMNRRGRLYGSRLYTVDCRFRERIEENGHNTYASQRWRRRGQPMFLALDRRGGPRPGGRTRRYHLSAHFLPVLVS
miR-122 sensor – miR-122 inhibition in Huh7 cells | Huh7 miR-122 Renilla luciferase sensor, 48 h; neutral wells = 0, positive control = 100 | activation (reporter increase), % at 12.5 µM | actives 0.3% (n = 340,000);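 active = mean replicate activation score at least 90 and every replicate individually at or above 90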;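 also: higher luciferase means less miR-122 activity so hits act as miR-122 inhibitors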
NR2E3 ag-1 – agonists of human nuclear receptor NR2E3. Q9Y5X4. GST-NR2E3/biotin-RetCOR TR-FRET, 1536-well. inhibition of corepressor binding, % at 4.78 µM. actives 0.12% (n = 320,000). AID 2300;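 active = percent inhibition above the cutoff of mean plus 3 SD of all tested compounds, set per screening campaign, cut at about 20% in these data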;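 also: 0% = DMSO wells and 100% = biotin wells as full block of FRET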
Target sequence (Q9Y5X4 whole entry, looked up): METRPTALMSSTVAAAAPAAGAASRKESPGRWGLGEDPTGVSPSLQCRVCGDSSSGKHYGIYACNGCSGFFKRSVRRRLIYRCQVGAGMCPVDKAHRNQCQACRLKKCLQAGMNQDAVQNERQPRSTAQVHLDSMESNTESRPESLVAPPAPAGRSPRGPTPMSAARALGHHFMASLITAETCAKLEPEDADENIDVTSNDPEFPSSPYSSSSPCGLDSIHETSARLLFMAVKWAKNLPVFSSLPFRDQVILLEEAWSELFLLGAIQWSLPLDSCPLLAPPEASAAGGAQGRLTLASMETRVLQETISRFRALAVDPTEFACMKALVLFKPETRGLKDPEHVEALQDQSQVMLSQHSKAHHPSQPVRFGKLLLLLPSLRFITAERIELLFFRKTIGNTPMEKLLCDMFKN
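Assay system: NR2E3–RetCOR corepressor complex. Quantity: 1.35 nM GST-NR2E3. Buffer or medium: pH 7.5 Tris-based buffer. Reagent: biotinylated RetCOR corepressor at 7 nM final. Schedule: 5 h at 4 °C. Detection: TR-FRET, emission read at 617 and 671 nm. Replicates: one well per compound, singlicate testing.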
NR2E3 ag-2 – agonists of human NR2E3 nuclear receptor; CHO-S Gal4-NCOR/VP16-NR2E3 two-hybrid, luciferase; actives 0.35% (n = 360,000); AID 602229; inhibition of corepressor binding, % at 3.98 µM;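 active = inhibition above the mean of all tested compounds plus 3 SD, cut at about 70% in these data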;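 also: 0% = DMSO with NR2E3 transfected cells and 100% = cells lacking NR2E3 construct; higher means lower luciferase signal from less NR2E3 corepressor binding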
Jurkat NFkB inh – lowers PMA/ionomycin-induced NF-kB signal in Jurkat cells; PMA/ionomycin-induced NF-kB luciferase reporter, luminescence; inhibition, % at 4 µM; actives 0.53% (n = 330,000); AID 435003; in the data active = inhibition above about 50%
An asterisk follows results filed as active; ? = inconclusive; nt = not tested or not shown; [ ] = remark or other dose.

SMILES	697 NFkB inh	FGF22 binding	miR-122 sensor	NR2E3 ag-1	NR2E3 ag-2	Jurkat NFkB inh
O=C(NNS(=O)(=O)c1cccc(Cl)c1Cl)c1cccc(S(=O)(=O)N2CCOCC2)c1	14.6	0.3	20.3	0.0	-11.4	2.8
O=C(COC(=O)c1c2c(nc3ccccc13)CCN(Cc1ccccc1)C2)Nc1c(F)cccc1F	21.7	-0.1	174.8*	5.4	-1.6	20.0
OC[C@H]1[C@H](c2ccc(-c3cccnc3)cc2)[C@@H]2CN(CC3CCOCC3)CCCCN12	nt	-0.1	6.3[16.7 µM]	nt	nt	nt
CN1c2ccc(-c3ccc(F)cc3)cc2[C@H]2[C@H](CCN2S(=O)(=O)c2cccc(F)c2)[C@H]1CO	nt	0.0	143.8*[16.7 µM]	nt	nt	nt
Cc1ccc(S(=O)(=O)N(C)C[C@H]2Oc3ccc(NC(=O)Nc4ccc(C(F)(F)F)cc4)cc3C(=O)N([C@H](C)CO)C[C@H]2C)cc1	nt	2.7*	?	nt	nt	nt
COc1cccc(OCCn2cc(/C=N/NC(=O)c3ccncc3)c3ccccc32)c1	-22.8	nt	nt	-0.2	-17.9	1.4
CCCCC1=CC2=C(c3ccco3)C(=O)C(C)(OC(=O)c3ccc(OC)cc3)C(=O)C2=CN1C1CC1 (configuration not stated)	7.3	-0.1	-2.5	8.9	-4.5	-3.7
COc1ccc(NC(=O)N/C=C/c2ccco2)cc1	7.8	43.2*	-2.7	1.9	3.9	-3.3
CCc1ccc(C(=O)COC(=O)[C@@H](NC(N)=O)[C@@H](C)CC)cc1	-8.2	43.2*	nt	2.9	-9.8	2.9
Cc1ccc(S(=O)(=O)N[C@H]2CC[C@H](CC(=O)NCCc3ccncc3)O[C@@H]2CO)cc1	nt	0.0	nt	nt	nt	nt
C[C@@H]1CN([C@@H](C)CO)C(=O)Cc2cc(NS(C)(=O)=O)ccc2O[C@H]1CN(C)S(=O)(=O)c1cn(C)cn1	nt	-0.3	4.2[16.7 µM]	nt	nt	nt
COc1cc2oc(=O)cc(-c3ccc(-c4ccc(C)cc4)cc3)c2c(OC)c1OC	-0.6	-0.1	0.3	nt	-30.0	nt
COc1ccc(C(=O)NCC(C)(C)CNC(=O)c2ccc(OC)cc2)cc1	-1.9	0.2	nt	1.1	2.3	-26.2
O=S(=O)(/N=C(/NC(=S)Nc1ccccc1)c1ccccc1)c1ccc(Cl)cc1	-94.1	-0.2	nt	-0.2	-134.7	-51.4
C[C@H](CO)N1C[C@H](C)[C@@H](CN(C)Cc2ccc(Oc3ccccc3)cc2)Oc2c(NC(=O)c3ccncc3)cccc2C1=O	15.5	-0.4	110.9*[16.7 µM]	nt	15.3	22.4
C[C@@H]1CN([C@@H](C)CO)C(=O)c2cccc(NS(=O)(=O)c3cn(C)cn3)c2O[C@@H]1CN(C)C(=O)Nc1ccccc1	nt	0.3	1.5[16.7 µM]	nt	nt	nt
O=C(C[C@@H]1C=C[C@@H](NC(=O)C2CC2)[C@H](CO)O1)NCc1ccccc1Cl	nt	0.1	2.5[16.7 µM]	nt	nt	nt
COc1ccc(/C=N\NC(=O)c2ccccc2[N+](=O)[O-])cc1COc1c(F)c(F)c(F)c(F)c1F	17.1	4.1*	nt	-0.7	9.2	10.0
O=C(CNc1ccc(C(F)(F)F)cc1)Nc1cccc(S(=O)(=O)N2CCCC2)c1	14.8	0.4	3.2	1.4	-30.1	2.3
Cc1cc(C)c(C)c(S(=O)(=O)NC2CCN(Cc3ccccc3)CC2)c1C	14.1	0.2	216.3*	-1.4	-32.1	5.7
C[C@@H]1CN([C@H](C)CO)C(=O)Cc2cc(NC(=O)Nc3ccc(F)cc3)ccc2O[C@@H]1CN(C)C(=O)Nc1cccc2ccccc12	nt	-0.4	35.7[16.7 µM]	nt	nt	nt
COCCn1c(Cc2cccn2C)nnc1SCC(=O)NCc1ccc2c(c1)OCO2	-4.4	43.7*	nt	2.8	-16.9	-14.0
CCC(=O)N(CC)C[C@H]1[C@H](c2ccc(-c3ccccc3)cc2)[C@@H](CO)N1C(C)=O	nt	-0.5	0.0[16.7 µM]	nt	nt	nt
COC(=O)c1sccc1NC(=O)c1ccccc1C(=O)O	-7.1	0.1	nt	3.8	23.8	-11.3
CCCOc1ccc(CNC(=S)Nc2ccccc2)cc1Cl	-13.9	39.6*	25.9	4.7	19.6	-7.6
SMILES	697 NFkB inh	FGF22 binding	miR-122 sensor	NR2E3 ag-1	NR2E3 ag-2	Jurkat NFkB inh
COc1cccc(C#Cc2cnc3c(c2)C(=O)N([C@@H](C)CO)C[C@H](C)[C@H](CN(C)C(=O)C2CCCCC2)O3)c1	nt	0.0	1.4[16.7 µM]	nt	nt	nt
Cc1ccc(S(=O)(=O)N2CCCC2CNC(=O)C(=O)NCc2ccc3c(c2)OCO3)cc1 (configuration not stated)	nt	43.0*	-4.1	nt	-11.4	nt
COc1cc(Cl)c(CNC[C@H]2O[C@@H](n3cnc(C(N)=O)n3)[C@H](O)[C@@H]2O)c(Cl)c1O	nt	43.0*	-5.6	nt	-35.1	nt
CC(NC(=O)COC(=O)c1nc(Cl)ccc1Cl)c1ccccc1 (configuration not stated)	4.5	43.5*	3.9	nt	-21.2	2.7
O=C(O)CNC(=O)C1(N2C(=O)c3ccccc3C2=O)CCCC1	nt	-0.1	100.1*	nt	-39.4	nt
N#C/C(=N\Nc1cccc(Cl)c1)C(=O)c1ccccc1	-39.5	nt	6.9	5.4	102.1*	0.9
COc1ccc(C(=O)NNC(=S)NC(=O)/C=C/c2cccs2)cc1	13.6	43.0*	nt	0.7	-9.2	-6.5
CCOc1ccc(S(=O)(=O)NCc2ccco2)c2ccccc12	-30.8	0.1	122.0*	1.6	1.0	-6.2
C[C@H]1CN([C@@H](C)CO)C(=O)Cc2cc(NC(=O)Cc3cn(C)c4ccccc34)ccc2O[C@@H]1CN(C)CC1CCCCC1	nt	-0.1	1.3[16.7 µM]	nt	nt	nt
[O-][N+](=C(c1ccccc1)c1ccccc1)c1ccccc1	nt	43.4*	-2.6	nt	-41.9	nt
CC(C)C#Cc1ccc2c(c1)O[C@H](CN(C)C(=O)Nc1ccccc1)[C@H](C)CN([C@H](C)CO)S2(=O)=O	nt	-0.3	10.5[16.7 µM]	nt	nt	nt
CCOC(=O)N1CCC(NCCNC(=O)c2ccco2)CC1	-10.5	44.0*	-5.4	-1.1	3.6	-5.2
CC(=O)C1=C(O)C(=O)N(CCCn2ccnc2)C1c1ccc(Br)cc1 (configuration not stated)	4.2	43.0*	-9.7	5.4	-27.8	4.0
COCC(=O)N1C[C@H](C)[C@@H](OC)CN(C)C(=O)c2ccc(NC(=O)c3cnccn3)cc2OC[C@H]1C	nt	-0.1	nt	nt	nt	nt
Cc1noc(C)c1NC(=O)Nc1cccc2c1O[C@H](CN(C)Cc1ccccc1)[C@@H](C)CN([C@H](C)CO)C2=O	nt	0.4	96.5*[16.7 µM]	nt	nt	nt
Cc1ccc(S(=O)(=O)Nc2ccc3c(c2)C(=O)N([C@H](C)CO)C[C@H](C)[C@H](CN(C)S(=O)(=O)c2ccc(Cl)cc2)O3)cc1	nt	-0.5	nt	nt	nt	nt
O=C(COC(=O)C1CCC(=O)N1)Nc1ccccc1Br (configuration not stated)	-10.4	43.1*	2.1	-3.7	-12.4	7.3
COc1cccc2cc(C(=O)Nc3ccc(F)cc3)c(=Nc3ccc(C(=O)O)cc3)oc12	9.7	43.0*	0.2	1.5	2.3	-14.2
COCC(=O)Nc1ccc2c(c1)OC[C@H](C)N(C(=O)c1ccccc1)C[C@@H](C)[C@H](OC)CN(C)C2=O	nt	-0.4	8.9[16.7 µM]	nt	nt	nt
CO[C@@H]1CN(C)C(=O)c2cc(NS(=O)(=O)c3ccccc3)ccc2OC[C@H](C)N(Cc2nccs2)C[C@@H]1C	nt	-0.4	nt	nt	nt	nt
O=C(COc1ccc(S(=O)(=O)N2CCOCC2)cc1)NCCc1ccc(Cl)cc1	nt	42.9*	4.5	nt	15.0	nt
